Laboratory results as given in ChEMBL document CHEMBL5042469, “Unique Molecular Interaction with the Histone Deacetylase 6 Catalytic Tunnel: Crystallographic and Biological Characterization of a Model Chemotype” (J Med Chem, 2021).
One block for each compound: values may come before it. Activity calls are given as the source filed them. The rule behind the calls is not given here.

Experiments:
MV4-11 [1] = test: Induction of apoptosis in human MV4-11 cells assessed as viable cells at 0.25 uM incubated for 15 mins by Annexin-V/FITC staining based FACS analysis (reference value: 84.58%); type: functional; conditions: MV4-11, 0.25 h, read-out: Activity
In short: (§1)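 MV4-11 cells were dosed, then washed twice in cold PBS and resuspended in binding buffer at 1×10^6 cells/mL. Cells were stained with FITC-annexin V and propidium iodide for 15 min in the dark, diluted with binding buffer and analysed by flow cytometry within 1 h. Quadrants: LL viable, LR early apoptotic, UR late apoptotic. Duplicate experiments averaged; DMSO control.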

MV4-11 [2] = test: Induction of apoptosis in human MV4-11 cells assessed as early apoptotic cells at 0.50 uM incubated for 15 mins by Annexin-V/FITC staining based FACS analysis (reference value: 7.28%); type: functional; conditions: dose 0.5 µM, 0.25 h; in short: as §1
MV4-11 [3] = test: Induction of apoptosis in human MV4-11 cells assessed as early apoptotic cells at 1 uM incubated for 15 mins by Annexin-V/FITC staining based FACS analysis (reference value: 7.28%); type: functional; conditions: 0.25 h; in short: as §1
MV4-11 [4] = test: Induction of apoptosis in human MV4-11 cells assessed as early apoptotic cells at 4 uM incubated for 15 mins by Annexin-V/FITC staining based FACS analysis (reference value: 7.28%); type: functional; conditions: 0.25 h; in short: as §1
MV4-11 [5] = test: Induction of apoptosis in human MV4-11 cells assessed as late apoptotic cells at 0.25 uM incubated for 15 mins by Annexin-V/FITC staining based FACS analysis (reference value: 4.36%); type: functional; in short: as §1
MV4-11 [6] = test: Induction of apoptosis in human MV4-11 cells assessed as late apoptotic cells at 2 uM incubated for 15 mins by Annexin-V/FITC staining based FACS analysis (reference value: 4.36%); type: functional; conditions: 0.25 h; in short: as §1
Histone deacetylase 5 = Histone deacetylase 5 (Homo sapiens, UniProt Q9UQL6); test: Inhibition of full length human HDAC5 using FAM-labeled acetylated peptide as substrate by electrophoretic mobility shift assay
Histone deacetylase 5, sequence (Q9UQL6 whole entry, canonical isoform): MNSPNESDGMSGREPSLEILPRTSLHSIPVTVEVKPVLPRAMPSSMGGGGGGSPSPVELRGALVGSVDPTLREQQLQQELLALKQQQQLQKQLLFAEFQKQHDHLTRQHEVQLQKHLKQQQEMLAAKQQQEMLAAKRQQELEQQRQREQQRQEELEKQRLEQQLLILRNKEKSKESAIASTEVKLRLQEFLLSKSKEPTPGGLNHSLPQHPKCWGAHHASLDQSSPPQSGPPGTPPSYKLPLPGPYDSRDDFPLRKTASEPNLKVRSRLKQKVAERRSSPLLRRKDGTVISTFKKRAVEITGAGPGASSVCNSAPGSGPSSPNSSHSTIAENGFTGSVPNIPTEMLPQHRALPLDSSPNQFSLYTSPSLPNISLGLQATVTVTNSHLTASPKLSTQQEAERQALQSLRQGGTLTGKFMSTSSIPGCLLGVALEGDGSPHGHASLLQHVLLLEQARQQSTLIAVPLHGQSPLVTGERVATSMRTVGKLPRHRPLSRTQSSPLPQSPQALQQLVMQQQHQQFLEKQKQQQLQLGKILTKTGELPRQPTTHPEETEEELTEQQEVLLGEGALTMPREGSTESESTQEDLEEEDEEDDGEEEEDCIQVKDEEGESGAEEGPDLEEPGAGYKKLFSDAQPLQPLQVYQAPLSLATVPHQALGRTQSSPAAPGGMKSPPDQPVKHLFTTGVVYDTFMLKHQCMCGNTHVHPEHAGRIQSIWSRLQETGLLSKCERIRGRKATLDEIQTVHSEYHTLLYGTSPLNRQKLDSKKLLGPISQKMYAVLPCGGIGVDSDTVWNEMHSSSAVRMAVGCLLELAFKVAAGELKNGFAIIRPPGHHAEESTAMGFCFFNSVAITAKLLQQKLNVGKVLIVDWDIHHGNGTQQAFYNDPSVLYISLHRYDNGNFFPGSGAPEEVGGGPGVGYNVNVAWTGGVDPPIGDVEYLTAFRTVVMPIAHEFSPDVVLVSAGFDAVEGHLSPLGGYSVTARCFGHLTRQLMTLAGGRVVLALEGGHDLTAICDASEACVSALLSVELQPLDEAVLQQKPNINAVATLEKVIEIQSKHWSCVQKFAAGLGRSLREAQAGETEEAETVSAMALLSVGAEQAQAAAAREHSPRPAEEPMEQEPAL
In short: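 Full-length human HDAC isoform enzymatic assay by electrophoretic mobility shift, using a FAM-labelled acetylated peptide substrate. […] Values are the mean of duplicate experiments with 95% confidence intervals.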

MV4-11 [7] = test: Induction of apoptosis in human MV4-11 cells assessed as viable cells at 0.25 uM incubated for 15 mins by Annexin-V/FITC staining based FACS analysis (reference value: 35.53%); type: functional; conditions: MV4-11, 0.25 h, read-out: Activity; in short: as §1
MV4-11 [8] = test: Induction of apoptosis in human MV4-11 cells assessed as viable cells at 0.50 uM incubated for 15 mins by Annexin-V/FITC staining based FACS analysis (reference value: 35.53%); type: functional; conditions: MV4-11, 0.25 h, read-out: Activity; in short: as §1
MV4-11 [9] = test: Induction of apoptosis in human MV4-11 cells assessed as viable cells at 1 uM incubated for 15 mins by Annexin-V/FITC staining based FACS analysis (reference value: 35.53%); type: functional; conditions: MV4-11, 0.25 h, read-out: Activity; in short: as §1
MV4-11 [10] = test: Induction of apoptosis in human MV4-11 cells assessed as viable cells at 2 uM incubated for 15 mins by Annexin-V/FITC staining based FACS analysis (reference value: 35.53%); type: functional; conditions: MV4-11, 0.25 h, read-out: Activity; in short: as §1
MV4-11 [11] = test: Induction of apoptosis in human MV4-11 cells assessed as viable cells at 4 uM incubated for 15 mins by Annexin-V/FITC staining based FACS analysis (reference value: 35.53%); type: functional; conditions: MV4-11, 0.25 h, read-out: Activity; in short: as §1
MV4-11 [12] = test: Induction of apoptosis in human MV4-11 cells assessed as early apoptotic cells at 0.25 uM incubated for 15 mins by Annexin-V/FITC staining based FACS analysis (reference value: 0.70%); type: functional; in short: as §1
MV4-11 [13] = test: Induction of apoptosis in human MV4-11 cells assessed as early apoptotic cells at 0.50 uM incubated for 15 mins by Annexin-V/FITC staining based FACS analysis (reference value: 0.70%); type: functional; conditions: dose 0.5 µM, 0.25 h; in short: as §1
MV4-11 [14] = test: Induction of apoptosis in human MV4-11 cells assessed as early apoptotic cells at 4 uM incubated for 15 mins by Annexin-V/FITC staining based FACS analysis (reference value: 0.70%); type: functional; conditions: 0.25 h; in short: as §1
MV4-11 [15] = test: Induction of apoptosis in human MV4-11 cells assessed as late apoptotic cells at 0.25 uM incubated for 15 mins by Annexin-V/FITC staining based FACS analysis (reference value: 4.17%); type: functional; in short: as §1
MV4-11 [16] = test: Induction of apoptosis in human MV4-11 cells assessed as late apoptotic cells at 0.50 uM incubated for 15 mins by Annexin-V/FITC staining based FACS analysis (reference value: 4.17%); type: functional; conditions: dose 0.5 µM, 0.25 h; in short: as §1
MV4-11 [17] = test: Induction of apoptosis in human MV4-11 cells assessed as late apoptotic cells at 1 uM incubated for 15 mins by Annexin-V/FITC staining based FACS analysis (reference value: 4.17%); type: functional; conditions: 0.25 h; in short: as §1
MV4-11 [18] = test: Induction of apoptosis in human MV4-11 cells assessed as late apoptotic cells at 4 uM incubated for 15 mins by Annexin-V/FITC staining based FACS analysis (reference value: 4.17%); type: functional; conditions: 0.25 h; in short: as §1
MV4-11 [19] = test: Induction of ROS generation in human MV4-11 cells at 10 uM measured over 4 hrs by DCFDA staning based spectrophotometric analysis; type: functional, cell-based
In short: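 MV4-11 cells were washed once in PBS and loaded with DCFDA (33 μM) for 30 min at 37 °C in the dark. Cells were then washed, resuspended in supplemental buffer and dosed with compound. Fluorescence (Ex/Em 485/535) was followed for up to 4 h against a DMSO control.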

[20] = Stability in human whole blood assessed as compound remaining measured after 15 mins; type: ADME, tissue-based; conditions: read-out: Stability
[21] = Half life in mouse plasma incubated for 1 hr; type: ADME, cell-free
In short: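 Compound was incubated in mouse plasma or in pooled human whole blood. […] Triplicate studies, averaged.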

[22] = Half life in Balb/c mouse at 50 mg/kg, ip by LC-MS/MS analysis; type: ADME, organism-based; conditions: in vivo
In short: (§2)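 Male BALB/c mice received a single intraperitoneal dose from a 50 mg/mL solution in 5% DMSO, 30% PEG400, 1% Tween80 and 64% saline. Blood was collected at several time points and the compound quantified by triple-quadrupole LC-MS/MS.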

[23] = Cmax in Balb/c mouse at 50 mg/kg, ip by LC-MS/MS analysis; type: ADME, organism-based; set-up: route intraperitoneal, dose 50 mg/kg; conditions: in vivo; in short: as §2
[24] = Kinetic solubility in pH 7.4 PBS buffer assessed as saturation concentration by HPLC analysis; type: physicochemical
Ramos = test: Anti-proliferative activity against human Ramos cells assessed as cell viability measured after 72 hrs by Cell-Titer assay; type: functional, cell-based
In short: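 Cells were plated in 96-well plates and received compound or vehicle (0.5% DMSO) 24 h later. CellTiter-Blue was added at 72 h and fluorescence read at 560/590 nm. IC50 derived by non-linear regression.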

SMILES: O=C(CCCCCCNC(=O)c1cnc(N(c2ccccc2)c2ccccc2Cl)nc1)NO [CITARINOSTAT]
- viability at 0.25 µM (MV4-11 [1]): 84.3%
- Activity (MV4-11 [2]): 10.02%
- Activity (MV4-11 [3]): 16.25%
- Activity (MV4-11 [4]): 38.98%
- Activity (MV4-11 [5]): 4.65%
- Activity (MV4-11 [6]): 13.33%

- IC50 (Histone deacetylase 5): 8.65 µM
- remaining at 0.25 h [20]: 88%
- t1/2 [21]: 1.83 h
- t1/2 [22]: 1.7 h
- Cmax [23]: 95.1 ng/mL
- Kinetic_solubility [24]: 161.5 µM
- IC50 (Ramos): 0.3 µM
SMILES: O=C(NO)c1ccc(CN(Cc2cccnc2)S(=O)(=O)c2cc(F)c(F)c(F)c2F)cc1
- viability at 0.25 µM (MV4-11 [7]): 33.1%
- viability at 0.5 µM (MV4-11 [8]): 28.4%
- viability at 1 µM (MV4-11 [9]): 17.1%
- viability at 2 µM (MV4-11 [10]): 9.59%
- viability at 4 µM (MV4-11 [11]): 7.96%
- Activity (MV4-11 [12]): 0.94%
- Activity (MV4-11 [13]): 1.24%
- Activity (MV4-11 [14]): 2.55%
- Activity (MV4-11 [15]): 3.29%
- Activity (MV4-11 [16]): 5.46%
- Activity (MV4-11 [17]): 6.87%
- Activity (MV4-11 [18]): 19.29%
- Activity (MV4-11 [19]): Active
